Twelve compounds from the M2OR odorant receptor database can be followed below.

Holding throughout (settings): stereoisomer not certain
The target in one assay is T1, OR2T34 (Homo sapiens) (UniProt Q8NGX1).
T1 sequence (whole entry): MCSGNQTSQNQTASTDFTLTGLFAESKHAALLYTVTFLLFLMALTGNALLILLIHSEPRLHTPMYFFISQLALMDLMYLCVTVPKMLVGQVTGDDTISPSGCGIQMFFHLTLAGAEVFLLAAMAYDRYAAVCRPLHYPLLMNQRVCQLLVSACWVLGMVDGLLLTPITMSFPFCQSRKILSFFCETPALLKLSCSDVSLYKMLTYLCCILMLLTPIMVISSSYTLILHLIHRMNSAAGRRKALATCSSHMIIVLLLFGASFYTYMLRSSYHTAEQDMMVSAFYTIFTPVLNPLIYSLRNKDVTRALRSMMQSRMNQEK
The method, boiled down:
(§1)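 Values were gathered from published papers (main text and supplementary material), with extra details requested from the original authors when needed, and checked for typos and inconsistencies. Each receptor–molecule pair is called responsive (active) if the original authors judged the measured signal statistically different from baseline, and non-responsive (inactive) otherwise. Assay methods varied by source, often transient mammalian cell-line luciferase assays. Recorded details include cell line, G-protein, co-transfected protein and tags.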

For the next assay, the target named is T2, OR2T11 (Homo sapiens) (UniProt Q8NH01).
T2 sequence (whole entry): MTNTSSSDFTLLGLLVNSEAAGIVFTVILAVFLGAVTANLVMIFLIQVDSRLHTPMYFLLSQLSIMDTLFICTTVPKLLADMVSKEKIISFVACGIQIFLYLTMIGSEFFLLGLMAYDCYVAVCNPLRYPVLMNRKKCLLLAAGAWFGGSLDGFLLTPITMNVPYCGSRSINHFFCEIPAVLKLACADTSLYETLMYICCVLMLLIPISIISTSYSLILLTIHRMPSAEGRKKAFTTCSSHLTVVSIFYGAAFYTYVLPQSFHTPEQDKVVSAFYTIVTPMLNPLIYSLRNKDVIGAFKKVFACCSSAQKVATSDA
A digest of the protocol: as §1

The target in another assay is T3, OR2T12 (Homo sapiens) (UniProt Q8NG77).
T3 sequence (whole entry): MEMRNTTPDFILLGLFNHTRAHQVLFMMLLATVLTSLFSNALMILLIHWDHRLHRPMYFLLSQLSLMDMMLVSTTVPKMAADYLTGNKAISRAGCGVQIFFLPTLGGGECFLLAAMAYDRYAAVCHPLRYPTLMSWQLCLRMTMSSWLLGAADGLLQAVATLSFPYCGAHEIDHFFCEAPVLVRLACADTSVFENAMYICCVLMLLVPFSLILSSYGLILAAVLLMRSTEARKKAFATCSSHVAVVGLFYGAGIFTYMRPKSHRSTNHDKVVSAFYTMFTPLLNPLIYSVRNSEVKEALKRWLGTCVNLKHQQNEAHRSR
A digest of the protocol: as §1

The target of the next assay is T4, OR2T2 (Homo sapiens) (UniProt Q6IF00).
T4 sequence (whole entry): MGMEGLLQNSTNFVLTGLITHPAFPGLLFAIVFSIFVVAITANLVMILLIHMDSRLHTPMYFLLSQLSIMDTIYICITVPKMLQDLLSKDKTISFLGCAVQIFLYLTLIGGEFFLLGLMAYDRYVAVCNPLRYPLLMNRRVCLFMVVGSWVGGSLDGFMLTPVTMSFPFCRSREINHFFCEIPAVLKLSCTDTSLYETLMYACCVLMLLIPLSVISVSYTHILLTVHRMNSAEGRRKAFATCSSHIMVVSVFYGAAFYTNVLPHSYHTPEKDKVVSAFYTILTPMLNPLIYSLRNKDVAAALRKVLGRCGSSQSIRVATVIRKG
The method, boiled down: as §1

A further assay has as its system T5, OR2T2 L104F L262Q.
T5 sequence (whole entry): T4 sequence (whole entry) with L104F, L262Q
A digest of the protocol: as §1

The test system of another assay is T6, OR2T2 L104F.
T6 sequence (whole entry): T4 sequence (whole entry) with L104F
The method, boiled down:
as §1

A further assay has as its system T7, OR2T2 Q313H.
T7 sequence (whole entry): T4 sequence (whole entry) with Q313H
The method, boiled down:
as §1

Another assay deals with T8, OR2T27 (Homo sapiens) (UniProt Q8NH04).
T8 sequence (whole entry): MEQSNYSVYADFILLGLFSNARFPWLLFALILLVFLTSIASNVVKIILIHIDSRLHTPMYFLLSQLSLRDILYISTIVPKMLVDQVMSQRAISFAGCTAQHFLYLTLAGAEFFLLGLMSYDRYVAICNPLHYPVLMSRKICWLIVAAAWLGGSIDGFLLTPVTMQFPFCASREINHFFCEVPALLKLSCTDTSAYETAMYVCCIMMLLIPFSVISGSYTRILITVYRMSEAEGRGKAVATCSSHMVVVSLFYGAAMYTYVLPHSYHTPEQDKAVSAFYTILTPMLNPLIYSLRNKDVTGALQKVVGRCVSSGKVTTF
A digest of the protocol:
as §1

Another assay has as its target T9, OR2T29 (Homo sapiens) (UniProt Q8NH02).
T9 sequence (whole entry): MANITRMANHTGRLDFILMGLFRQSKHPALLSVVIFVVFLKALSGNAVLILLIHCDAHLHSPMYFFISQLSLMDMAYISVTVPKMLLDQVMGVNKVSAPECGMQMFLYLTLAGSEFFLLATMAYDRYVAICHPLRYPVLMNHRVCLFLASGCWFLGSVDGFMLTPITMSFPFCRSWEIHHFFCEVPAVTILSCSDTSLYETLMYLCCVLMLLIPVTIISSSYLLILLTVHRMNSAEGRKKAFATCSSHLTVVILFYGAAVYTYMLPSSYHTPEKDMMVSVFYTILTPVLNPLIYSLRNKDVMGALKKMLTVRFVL
A digest of the protocol:
as §1

Another assay has as its target T10, OR2T3 (Homo sapiens) (UniProt Q8NH03).
T10 sequence (whole entry): T1 sequence (whole entry) with H109Y, M202T, T204M, T214A, R239H, R267P
The method, boiled down:
as §1

The test system of another assay is T11, OR2T3 L256F.
T11 sequence (whole entry): T1 sequence (whole entry) with H109Y, M202T, T204M, T214A, R239H, L256F, R267P
A digest of the protocol: as §1

For the next assay, the system named is T12, OR2T3 R298C.
T12 sequence (whole entry): T1 sequence (whole entry) with H109Y, M202T, T204M, T214A, R239H, R267P, R298C
A digest of the protocol: as §1

The next assay has as its system T13, OR2T3 Y109H.
T13 sequence (whole entry): T1 sequence (whole entry) with M202T, T204M, T214A, R239H, R267P
The method, boiled down:
as §1

For a further assay, the target named is T14, OR2T33 (Homo sapiens) (UniProt Q8NG76).
T14 sequence (whole entry): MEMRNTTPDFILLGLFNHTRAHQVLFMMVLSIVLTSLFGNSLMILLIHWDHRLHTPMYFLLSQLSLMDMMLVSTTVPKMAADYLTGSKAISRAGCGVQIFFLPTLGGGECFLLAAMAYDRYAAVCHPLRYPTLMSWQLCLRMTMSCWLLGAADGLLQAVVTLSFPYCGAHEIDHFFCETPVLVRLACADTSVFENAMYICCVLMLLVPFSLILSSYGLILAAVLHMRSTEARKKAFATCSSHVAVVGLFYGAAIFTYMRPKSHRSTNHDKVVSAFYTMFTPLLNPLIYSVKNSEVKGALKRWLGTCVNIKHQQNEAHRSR
The method, boiled down:
as §1

The target of the next assay is T15, OR2T35 (Homo sapiens) (UniProt Q8NGX2).
T15 sequence (whole entry): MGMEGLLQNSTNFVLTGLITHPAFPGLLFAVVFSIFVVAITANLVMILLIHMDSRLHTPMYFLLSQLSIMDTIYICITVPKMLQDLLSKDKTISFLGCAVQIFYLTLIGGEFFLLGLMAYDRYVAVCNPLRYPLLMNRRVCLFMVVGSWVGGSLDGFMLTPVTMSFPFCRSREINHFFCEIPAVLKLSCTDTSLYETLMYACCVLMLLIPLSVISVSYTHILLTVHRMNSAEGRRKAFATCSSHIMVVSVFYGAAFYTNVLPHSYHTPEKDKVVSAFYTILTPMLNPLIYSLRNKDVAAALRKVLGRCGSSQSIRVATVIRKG
A digest of the protocol: as §1

The target in another assay is T16, OR2T4 (Homo sapiens) (UniProt Q8NH00).
T16 sequence (whole entry): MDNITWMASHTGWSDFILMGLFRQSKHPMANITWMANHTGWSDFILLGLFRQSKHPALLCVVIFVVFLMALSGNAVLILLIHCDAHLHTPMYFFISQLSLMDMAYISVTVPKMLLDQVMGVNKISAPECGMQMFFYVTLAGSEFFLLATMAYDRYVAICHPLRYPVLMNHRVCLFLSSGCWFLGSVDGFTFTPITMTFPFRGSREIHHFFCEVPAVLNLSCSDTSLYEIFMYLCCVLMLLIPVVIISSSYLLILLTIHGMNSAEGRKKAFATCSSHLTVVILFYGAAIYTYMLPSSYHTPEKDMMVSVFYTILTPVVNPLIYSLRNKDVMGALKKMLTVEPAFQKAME
The method, boiled down: as §1

The target in the next assay is T17, OR2T5 (Homo sapiens) (UniProt Q6IEZ7).
T17 sequence (whole entry): T9 sequence (whole entry) with R13K, Q24R
The method, boiled down: as §1

In another assay the test system is T18, OR2T5 K13R K41M G45E.
T18 sequence (whole entry): T9 sequence (whole entry) with Q24R, K41M, G45E
The method, boiled down: as §1

For a further assay, the system named is T19, OR2T5 K13R L134F.
T19 sequence (whole entry): T9 sequence (whole entry) with Q24R, L134F
The method, boiled down:
as §1

In a further assay the target is T20, OR2T6 (Homo sapiens) (UniProt Q8NHC8).
T20 sequence (whole entry): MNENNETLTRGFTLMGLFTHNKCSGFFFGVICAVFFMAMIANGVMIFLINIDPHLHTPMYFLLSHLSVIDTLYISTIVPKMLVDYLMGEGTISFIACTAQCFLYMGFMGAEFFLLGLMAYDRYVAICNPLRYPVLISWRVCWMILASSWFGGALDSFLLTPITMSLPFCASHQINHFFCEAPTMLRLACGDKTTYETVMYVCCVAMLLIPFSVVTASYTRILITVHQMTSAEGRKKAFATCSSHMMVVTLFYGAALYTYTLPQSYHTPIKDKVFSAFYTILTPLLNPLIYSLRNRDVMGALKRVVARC
The method, boiled down: as §1

Each structure is given as a SMILES string. Where a chain is given by its changes, count along the chain named.

With `CCCCCC1C(=O)CCC1CC(=O)OC` (configuration not stated), the “odorant receptor agonist call” value with OR2T34 (Homo sapiens) is “inactive”.
For the compound `CCCC(S)CCOC(C)=O` (configuration not stated), the “odorant receptor agonist call” value with OR2T11 (Homo sapiens), with OR2T12 (Homo sapiens), with OR2T2 (Homo sapiens), with OR2T2 L104F L262Q, in the assay with OR2T2 L104F and with OR2T2 Q313H was “inactive” throughout. The “odorant receptor agonist call” value in the assay with OR2T27 (Homo sapiens), with OR2T29 (Homo sapiens), with OR2T3 (Homo sapiens), in the assay on OR2T3 L256F, with OR2T3 R298C and in the assay with OR2T3 Y109H was “inactive” throughout. Also, the “odorant receptor agonist call” value in the assay with OR2T33 (Homo sapiens), in the assay with OR2T34 (Homo sapiens), in the assay with OR2T35 (Homo sapiens), in the assay with OR2T4 (Homo sapiens), in the assay with OR2T5 (Homo sapiens) and with OR2T5 K13R K41M G45E was “inactive” each time. Also, the “odorant receptor agonist call” value in the assay on OR2T5 K13R L134F and with OR2T6 (Homo sapiens) was “inactive” in each case.
As to `Cc1occc(=O)c1OC(=O)C(C)C`, the “odorant receptor agonist call” value with OR2T34 (Homo sapiens) was “inactive”.
With `Cc1ccc(C(C)C)cc1O`, the “odorant receptor agonist call” value in the assay with OR2T34 (Homo sapiens) was “inactive”.
Consider `CC(CC=O)c1ccc(C(C)(C)C)cc1` (configuration not stated), for which the “odorant receptor agonist call” value in the assay with OR2T34 (Homo sapiens) was “inactive”.
The same measure, in the same setting: the value for `OCc1ccccc1` was “inactive”; that for `C=CC(C)(O)CCC=C(C)CCC=C(C)C` (configuration not stated) was “inactive”.
Same read-out and setting: in the case of `CC=CC(=O)C1C(C)=CCCC1(C)C` (configuration not stated) it was “active”.
`CC1=NC(C)C(C)S1` (configuration not stated): the “odorant receptor agonist call” value in the assay with OR2T11 (Homo sapiens), with OR2T12 (Homo sapiens), with OR2T2 (Homo sapiens), in the assay with OR2T2 L104F L262Q, in the assay on OR2T2 L104F and in the assay with OR2T2 Q313H was “inactive” in each case. For the same compound, the “odorant receptor agonist call” value in the assay with OR2T27 (Homo sapiens), in the assay with OR2T29 (Homo sapiens), with OR2T3 (Homo sapiens), in the assay with OR2T3 L256F, with OR2T3 R298C and in the assay on OR2T3 Y109H was “inactive” in each case. For the same compound, the “odorant receptor agonist call” value in the assay with OR2T33 (Homo sapiens), with OR2T34 (Homo sapiens), in the assay with OR2T35 (Homo sapiens), with OR2T4 (Homo sapiens), with OR2T5 (Homo sapiens) and with OR2T5 K13R K41M G45E was “inactive” in each case. In addition, the “odorant receptor agonist call” value with OR2T5 K13R L134F and with OR2T6 (Homo sapiens) was “inactive” each time.
For `CCCCC1CCC(=O)O1` (configuration not stated), the “odorant receptor agonist call” value with OR2T34 (Homo sapiens) is “inactive”.
On the same count and under the same terms, the value for `CC(C)(C)C1CCCCC1OCCCCO` (configuration not stated) was “inactive”.
Turning to `CCCCCCC=CCCC=O`, the “odorant receptor agonist call” value with OR2T11 (Homo sapiens), with OR2T12 (Homo sapiens), with OR2T2 (Homo sapiens), in the assay with OR2T2 L104F L262Q, in the assay on OR2T2 L104F and in the assay with OR2T2 Q313H was “inactive” throughout. The “odorant receptor agonist call” value with OR2T27 (Homo sapiens), in the assay with OR2T29 (Homo sapiens), with OR2T3 (Homo sapiens), with OR2T3 R298C, in the assay on OR2T3 Y109H and in the assay with OR2T33 (Homo sapiens) was “inactive” in each case. Moreover, the “odorant receptor agonist call” value in the assay with OR2T34 (Homo sapiens), with OR2T35 (Homo sapiens), with OR2T4 (Homo sapiens), with OR2T5 (Homo sapiens), in the assay with OR2T5 K13R K41M G45E and with OR2T6 (Homo sapiens) was “inactive” in each case.
